Measurements: ChEMBL document CHEMBL3808357, “Discovery of N-(3-((1-Isonicotinoylpiperidin-4-yl)oxy)-4-methylphenyl)-3-(trifluoromethyl)benzamide (CHMFL-KIT-110) as a Selective, Potent, and Orally Available Type II c-KIT Kinase Inhibitor for Gastrointestinal Stromal Tumors (GISTs)” (J Med Chem, 2016)
Active and inactive are the calls of the source. The calls are words filed in the database; no cut-off is given here.

Legend:
[1] = target: Mast/stem cell growth factor receptor Kit (Homo sapiens) (UniProt P10721); experiment: Inhibition of cKIT autophosphorylation at Y703 in human GIST882 cells up to 10 uM after 2 hrs by Western blot analysis; type: cell-based
Mast/stem cell growth factor receptor Kit (Homo sapiens), sequence (P10721 whole entry): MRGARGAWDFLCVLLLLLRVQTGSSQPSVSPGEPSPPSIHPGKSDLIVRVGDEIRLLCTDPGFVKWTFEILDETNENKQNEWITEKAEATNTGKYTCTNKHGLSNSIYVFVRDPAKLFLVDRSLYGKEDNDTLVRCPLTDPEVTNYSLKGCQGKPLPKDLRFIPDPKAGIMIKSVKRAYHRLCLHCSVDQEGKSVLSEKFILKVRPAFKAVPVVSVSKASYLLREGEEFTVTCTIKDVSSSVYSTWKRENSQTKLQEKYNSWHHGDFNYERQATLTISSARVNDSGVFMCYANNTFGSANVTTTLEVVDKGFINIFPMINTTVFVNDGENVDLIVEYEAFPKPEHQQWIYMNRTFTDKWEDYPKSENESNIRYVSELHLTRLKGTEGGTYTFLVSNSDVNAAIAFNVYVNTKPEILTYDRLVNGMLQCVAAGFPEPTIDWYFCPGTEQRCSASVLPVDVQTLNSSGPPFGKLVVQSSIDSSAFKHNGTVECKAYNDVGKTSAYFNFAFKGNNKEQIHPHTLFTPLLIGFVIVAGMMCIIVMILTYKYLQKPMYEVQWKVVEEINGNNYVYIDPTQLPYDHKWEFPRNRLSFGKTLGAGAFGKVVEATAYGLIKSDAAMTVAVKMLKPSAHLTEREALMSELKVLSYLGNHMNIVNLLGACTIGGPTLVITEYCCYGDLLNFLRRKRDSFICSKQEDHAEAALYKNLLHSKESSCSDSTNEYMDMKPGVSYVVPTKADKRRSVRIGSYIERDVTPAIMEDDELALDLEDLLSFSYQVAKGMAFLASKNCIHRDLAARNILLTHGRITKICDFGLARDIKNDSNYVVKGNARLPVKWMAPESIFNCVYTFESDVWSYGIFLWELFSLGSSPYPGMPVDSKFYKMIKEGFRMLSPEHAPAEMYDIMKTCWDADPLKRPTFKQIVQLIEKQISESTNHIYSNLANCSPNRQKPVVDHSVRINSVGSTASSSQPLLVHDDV

[2] = target: Mast/stem cell growth factor receptor Kit (Homo sapiens) (UniProt P10721); experiment: Inhibition of cKIT autophosphorylation at Y823 in human GIST882 cells up to 10 uM after 2 hrs by Western blot analysis; type: cell-based
[3] = target: Mast/stem cell growth factor receptor Kit (Homo sapiens) (UniProt P10721); experiment: Inhibition of cKIT in human GISTT1 cells assessed as suppression of AKT phosphorylation at S473 up to 10 uM after 2 hrs by Western blot analysis; type: cell-based
[4] = target: Platelet-derived growth factor receptor alpha (Homo sapiens) (UniProt P16234); experiment: Inhibition of PDGFRalpha phosphorylation at Y849 in human GISTT1 cells up to 10 uM after 2 hrs by Western blot analysis; type: cell-based
Platelet-derived growth factor receptor alpha (Homo sapiens), sequence (P16234 whole entry): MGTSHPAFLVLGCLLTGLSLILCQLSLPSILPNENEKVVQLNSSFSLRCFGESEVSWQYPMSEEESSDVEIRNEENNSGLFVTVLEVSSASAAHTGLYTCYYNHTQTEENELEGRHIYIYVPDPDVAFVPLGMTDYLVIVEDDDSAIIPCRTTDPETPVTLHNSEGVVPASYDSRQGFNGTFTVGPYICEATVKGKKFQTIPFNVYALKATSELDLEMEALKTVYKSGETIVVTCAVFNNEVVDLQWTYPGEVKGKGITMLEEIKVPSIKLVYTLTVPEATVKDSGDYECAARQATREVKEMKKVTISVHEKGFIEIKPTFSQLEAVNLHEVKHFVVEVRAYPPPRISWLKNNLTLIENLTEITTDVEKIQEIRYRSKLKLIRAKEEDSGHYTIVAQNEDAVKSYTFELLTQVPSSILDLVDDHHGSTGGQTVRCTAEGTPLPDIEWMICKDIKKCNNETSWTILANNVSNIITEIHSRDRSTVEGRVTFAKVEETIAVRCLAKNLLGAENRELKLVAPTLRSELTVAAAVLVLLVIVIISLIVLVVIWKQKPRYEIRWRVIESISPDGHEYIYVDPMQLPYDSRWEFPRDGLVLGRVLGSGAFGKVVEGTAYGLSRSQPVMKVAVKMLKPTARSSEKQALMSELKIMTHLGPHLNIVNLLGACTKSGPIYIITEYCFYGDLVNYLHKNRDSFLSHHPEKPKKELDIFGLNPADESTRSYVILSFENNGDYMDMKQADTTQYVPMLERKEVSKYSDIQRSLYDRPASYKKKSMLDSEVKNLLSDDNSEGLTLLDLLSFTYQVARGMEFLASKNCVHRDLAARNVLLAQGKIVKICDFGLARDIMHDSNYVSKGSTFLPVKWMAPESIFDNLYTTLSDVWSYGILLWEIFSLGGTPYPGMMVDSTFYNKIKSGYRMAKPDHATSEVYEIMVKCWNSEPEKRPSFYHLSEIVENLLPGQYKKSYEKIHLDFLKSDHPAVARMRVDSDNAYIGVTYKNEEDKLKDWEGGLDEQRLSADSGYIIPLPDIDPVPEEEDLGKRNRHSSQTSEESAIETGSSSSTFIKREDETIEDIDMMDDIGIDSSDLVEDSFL
Summary of the method: (§1)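 Cells were washed in cold PBS, lysed in RIPA and immunoblotted for phospho and total proteins, including pPDGFRα Y849/PDGFRβ Y857 and β-actin.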

[5] = target: Mast/stem cell growth factor receptor Kit (Homo sapiens) (UniProt P10721); experiment: Inhibition of cKIT in human GISTT1 cells assessed as suppression of STAT5 phosphorylation at Y694 up to 10 uM after 2 hrs by Western blot analysis; type: cell-based
[6] = target: Mast/stem cell growth factor receptor Kit (Homo sapiens) (UniProt P10721); experiment: Inhibition of cKIT autophosphorylation at Y719 in human GIST48B cells up to 10 uM after 2 hrs by Western blot analysis; type: cell-based
[7] = target: Mast/stem cell growth factor receptor Kit (Homo sapiens) (UniProt P10721); experiment: Inhibition of cKIT in human GIST48B cells assessed as suppression of ERK phosphorylation at T202/Y204 up to 10 uM after 2 hrs by Western blot analysis; type: cell-based
[8] = target: Mast/stem cell growth factor receptor Kit (Homo sapiens) (UniProt P10721); experiment: Inhibition of cKIT in human GIST48B cells assessed as suppression of S6K phosphorylation at T389 up to 10 uM after 2 hrs by Western blot analysis; type: cell-based
GIST48B = experiment: Induction of apoptosis in human GIST48B cells assessed as PARP cleavage up to 3 uM after 72 hrs by Western blot analysis; type: functional, cell-based
[9] = AUC(0 to t) in Sprague-Dawley rat plasma at 1 mg/kg, iv; type: ADME, organism-based
Summary of the method: (§2)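 Male Sprague-Dawley rats, 8 weeks old, fasted overnight, dosed iv or orally. Formulation was 5% DMSO/40% PEG400/55% saline at 1 mg/mL. Blood (~0.2 mL) was drawn from the jugular vein into heparin. Sampling: iv at 1 min to 8 h; oral at 5 min to 24 h. Plasma was separated by centrifugation at 2−8 °C and stored at −80 °C.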

[10] = AUC(0 to infinity) in Sprague-Dawley rat plasma at 1 mg/kg, iv; type: ADME, organism-based; set-up: dose 1 mg/kg, time infinity, route intravenous; summary of the method: as §2
[11] = AUC(0 to infinity) in Sprague-Dawley rat plasma at 10 mg/kg, po; type: ADME, organism-based; set-up: dose 10 mg/kg, time infinity, route oral; summary of the method: as §2
Rattus norvegicus = experiment: Apparent volume of distribution in Sprague-Dawley rat plasma at 10 mg/kg, po; type: ADME, organism-based; conditions: in vivo; summary of the method: as §2
[12] = Cmax in Sprague-Dawley rat plasma at 10 mg/kg, po; type: ADME, organism-based; set-up: dose 10 mg/kg, route oral; summary of the method: as §2
[13] = Oral bioavailability in Sprague-Dawley rat plasma at 10 mg/kg; type: ADME, organism-based
Summary of the method: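 Male Sprague–Dawley rats, 8 weeks old, six in total, fasted overnight; compound dissolved in 5% DMSO/40% PEG400/55% saline (1 mg/mL dosing solution), given iv or orally. About 0.2 mL jugular blood taken with heparin at 1 min–8 h (iv) or 5 min–24 h (oral); plasma separated at 2–8 °C and stored at −80 °C before analysis.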

[14] = Antitumor activity against human GISTT1 cells xenografted in nu/nu mouse assessed as tumor growth inhibition at 50 mg/kg/day administered through oral gavage after 21 days; type: functional; conditions: 504 h, read-out: TGI
Summary of the method: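 Female nu/nu mice, 6 weeks old, received 5 × 10⁶ GIST-T1 cells in PBS/Matrigel (1:1) subcutaneously in the right flank. At 100−200 mm³, six mice per group were dosed daily by oral gavage at 25, 50 or 100 mg/kg/d in 0.5% methylcellulose/0.4% Tween80, or vehicle. Tumor volume was taken as (W²×L)/2, with body weight and tumor measured daily. Tumors were stained for Ki67 (IHC, 1:50 antibody) and by TUNEL.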

[15] = target: Platelet-derived growth factor receptor beta (Homo sapiens, UniProt P09619); experiment: Inhibition of PDGFRbeta phosphorylation at Y857 in human GIST882 cells up to 10 uM after 2 hrs by Western blot analysis; type: cell-based; summary of the method: as §1
Platelet-derived growth factor receptor beta, sequence (P09619 whole entry, the tested form may be a part): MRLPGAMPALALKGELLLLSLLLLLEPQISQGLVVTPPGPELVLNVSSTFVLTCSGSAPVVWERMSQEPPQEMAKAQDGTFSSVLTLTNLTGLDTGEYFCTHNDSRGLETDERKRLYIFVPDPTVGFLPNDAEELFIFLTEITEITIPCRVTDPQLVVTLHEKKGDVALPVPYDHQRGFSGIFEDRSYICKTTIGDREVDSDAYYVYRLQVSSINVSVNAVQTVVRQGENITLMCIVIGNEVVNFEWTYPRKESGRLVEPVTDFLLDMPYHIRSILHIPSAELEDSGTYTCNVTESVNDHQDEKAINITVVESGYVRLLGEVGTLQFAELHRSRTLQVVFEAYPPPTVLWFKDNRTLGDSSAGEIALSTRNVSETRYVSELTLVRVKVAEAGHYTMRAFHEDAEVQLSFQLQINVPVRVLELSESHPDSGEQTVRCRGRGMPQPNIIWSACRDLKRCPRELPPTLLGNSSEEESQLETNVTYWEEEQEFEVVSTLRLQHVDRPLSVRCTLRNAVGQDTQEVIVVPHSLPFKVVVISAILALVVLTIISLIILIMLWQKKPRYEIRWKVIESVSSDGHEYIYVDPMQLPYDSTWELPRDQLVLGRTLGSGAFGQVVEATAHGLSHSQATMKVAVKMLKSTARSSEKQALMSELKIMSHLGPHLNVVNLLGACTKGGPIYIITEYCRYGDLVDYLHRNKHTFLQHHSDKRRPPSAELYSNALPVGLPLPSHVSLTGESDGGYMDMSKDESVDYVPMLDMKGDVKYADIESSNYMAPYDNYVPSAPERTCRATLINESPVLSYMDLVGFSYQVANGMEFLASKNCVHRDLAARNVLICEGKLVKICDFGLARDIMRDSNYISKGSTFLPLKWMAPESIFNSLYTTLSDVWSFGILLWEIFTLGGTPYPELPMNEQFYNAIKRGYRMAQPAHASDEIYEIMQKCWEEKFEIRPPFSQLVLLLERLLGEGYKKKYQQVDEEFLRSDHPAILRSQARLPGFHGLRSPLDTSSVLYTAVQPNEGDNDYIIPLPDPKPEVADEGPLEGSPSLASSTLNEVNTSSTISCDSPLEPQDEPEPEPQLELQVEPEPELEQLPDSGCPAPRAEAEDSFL

[16] = test system: Mast/stem cell growth factor receptor Kit (Homo sapiens), P10721 [V559D]; experiment: Inhibition of Tel-fused cKIT V559D mutant (unknown origin) transfected in mouse BAF3 cells assessed as decrease in cell proliferation after 72 hrs by celltiter-glo/CCK8 assay; type: cell-based
Mast/stem cell growth factor receptor Kit (Homo sapiens), P10721 [V559D], sequence (P10721 whole entry V559D, the tested form may be a part): as the sequence (P10721 whole entry) above, with V559D counted along it
Summary of the method: (§3)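 Stable BaF3 lines made by retroviral transduction with mutagenized TEL-KIT MSCV vectors, puromycin selection 48 h, then gradual IL-3 withdrawal until IL-3-independent; grown in RPMI 1640 with 10% FBS. Cells at 1 to 3 × 10⁴ cells/mL exposed to a concentration series for 72 h; viability read by CellTiter-Glo luminescence or CCK-8 absorbance (450/655 nm); GI50 from triplicate testing.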

[17] = test system: Mast/stem cell growth factor receptor Kit (Homo sapiens), P10721 [T670I]; experiment: Inhibition of Tel-fused cKIT T670I mutant (unknown origin) transfected in mouse BAF3 cells assessed as decrease in cell proliferation after 72 hrs by celltiter-glo/CCK8 assay; type: cell-based; summary of the method: as §3
Mast/stem cell growth factor receptor Kit (Homo sapiens), P10721 [T670I], sequence (P10721 whole entry T670I, the tested form may be a part): as the sequence (P10721 whole entry) above, with T670I counted along it

[18] = test system: Mast/stem cell growth factor receptor Kit (Homo sapiens), P10721 [V654A]; experiment: Inhibition of Tel-fused cKIT V654A mutant (unknown origin) transfected in mouse BAF3 cells assessed as decrease in cell proliferation after 72 hrs by celltiter-glo/CCK8 assay; type: cell-based; summary of the method: as §3
Mast/stem cell growth factor receptor Kit (Homo sapiens), P10721 [V654A], sequence (P10721 whole entry V654A, the tested form may be a part): as the sequence (P10721 whole entry) above, with V654A counted along it

[19] = test system: Mast/stem cell growth factor receptor Kit (Homo sapiens), P10721 [D816V]; experiment: Inhibition of Tel-fused cKIT D816V mutant (unknown origin) transfected in mouse BAF3 cells assessed as decrease in cell proliferation after 72 hrs by celltiter-glo/CCK8 assay; type: cell-based; summary of the method: as §3
Mast/stem cell growth factor receptor Kit (Homo sapiens), P10721 [D816V], sequence (P10721 whole entry D816V, the tested form may be a part): as the sequence (P10721 whole entry) above, with D816V counted along it

[20] = Antiproliferative activity against human GIST48B cells assessed as reduction in cell viability after 72 hrs by celltiter-glo/CCK8 assay; type: functional
Summary of the method: (§4)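 Cells were seeded at 1 to 3 × 10⁴ cells/mL with serial compound concentrations and incubated 72 h at 37 °C, 5% CO₂. Viability was read by CellTiter-Glo luminescence or CCK-8 absorbance (450/655 nm). GI50 values are from triplicate testing. GIST-T1 and CHO were grown in DMEM/10% FBS; GIST-882, GIST-48B and MV4-11 in IMDM/10% FBS; other lines in RPMI 1640/10% FBS.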

[21] = Antiproliferative activity against human Rec1 cells assessed as reduction in cell viability after 72 hrs by celltiter-glo/CCK8 assay; type: functional; conditions: Rec1, 72 h; summary of the method: as §4
[22] = Antiproliferative activity against CHL cells assessed as reduction in cell viability after 72 hrs by celltiter-glo/CCK8 assay; type: cell-based, Cricetulus griseus; conditions: chinese hamster; summary of the method: as §4
[23] = target: Mast/stem cell growth factor receptor Kit (Homo sapiens) (UniProt P10721); experiment: Inhibition of cKIT autophosphorylation at Y719 in human GISTT1 cells up to 10 uM after 2 hrs by Western blot analysis; type: cell-based
[24] = target: Mast/stem cell growth factor receptor Kit (Homo sapiens) (UniProt P10721); experiment: Inhibition of cKIT autophosphorylation at Y823 in human GISTT1 cells up to 10 uM after 2 hrs by Western blot analysis; type: cell-based

- inhibition [1]: Active
- inhibition [2]: Active
- inhibition [3]: Active
- inhibition [4]: Active
- inhibition [5]: Active
- inhibition [6]: Active
- inhibition [7]: inactive
- inhibition [8]: inactive
- AUC(0-t) [9]: 198 ng·h/mL
- AUC(0-inf) [10]: 202 ng·h/mL
- AUC(0-inf) [11]: 780 ng·h/mL
- Vz (Rattus norvegicus): 76.407 L/kg
- Cmax [12]: 125 ng/mL
- bioavailability [13]: 36.1%
- inhibition [15]: Active
- GI50 [16]: 0.04 µM
- GI50 [17]: 8.24 µM
- GI50 [18]: 1.03 µM
- GI50 [19]: > 10 µM
- inhibition [23]: Active
- inhibition [24]: Active
Compound: Cc1ccc(NC(=O)c2cccc(C(F)(F)F)c2)cc1OC1CCN(C(=O)c2ccncc2)CC1
- Activity (GIST48B): inactive
- inhibition in vivo at 50 mg/kg/day [14]: 35%
- GI50 [20]: > 10 µM
- GI50 [21]: > 10 µM
- GI50 at 72 h [22]: > 10 µM
